Measured values from the M2OR odorant receptor database.

Experiments:
Settings in all cases: stereoisomer not certain
UniProt A2ATE5 = biological target: T1, UniProt A2ATE5
T1 sequence (whole entry): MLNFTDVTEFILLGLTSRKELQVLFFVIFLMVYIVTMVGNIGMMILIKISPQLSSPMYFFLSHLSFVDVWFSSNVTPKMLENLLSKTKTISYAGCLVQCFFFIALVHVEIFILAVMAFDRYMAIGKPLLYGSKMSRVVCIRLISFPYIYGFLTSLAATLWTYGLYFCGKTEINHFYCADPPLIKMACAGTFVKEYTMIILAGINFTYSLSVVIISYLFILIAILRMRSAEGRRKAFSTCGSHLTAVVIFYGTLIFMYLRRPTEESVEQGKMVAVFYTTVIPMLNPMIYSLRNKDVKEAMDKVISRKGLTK
Outline: (§1)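 Transient luciferase assays in mammalian cell lines were common, though methods varied by source. The values come from published papers and their supplementary material, with extra details from the original authors when needed. Responsive refers to a measured signal the original authors judged statistically different from baseline, and non-responsive (inactive) to the remainder.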

UniProt A2AVB0 = biological target: T2, UniProt A2AVB0
T2 sequence (whole entry): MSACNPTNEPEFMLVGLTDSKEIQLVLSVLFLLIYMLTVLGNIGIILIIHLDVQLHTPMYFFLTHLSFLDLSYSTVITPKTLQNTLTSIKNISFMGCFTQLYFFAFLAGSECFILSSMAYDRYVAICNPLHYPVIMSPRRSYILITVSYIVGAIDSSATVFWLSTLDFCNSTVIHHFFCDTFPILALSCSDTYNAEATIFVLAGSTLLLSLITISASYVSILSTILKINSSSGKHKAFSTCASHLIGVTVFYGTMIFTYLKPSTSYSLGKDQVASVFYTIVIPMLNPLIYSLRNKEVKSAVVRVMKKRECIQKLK
Outline: as §1

UniProt E9PVX1 = biological target: T3, UniProt E9PVX1
T3 sequence (whole entry): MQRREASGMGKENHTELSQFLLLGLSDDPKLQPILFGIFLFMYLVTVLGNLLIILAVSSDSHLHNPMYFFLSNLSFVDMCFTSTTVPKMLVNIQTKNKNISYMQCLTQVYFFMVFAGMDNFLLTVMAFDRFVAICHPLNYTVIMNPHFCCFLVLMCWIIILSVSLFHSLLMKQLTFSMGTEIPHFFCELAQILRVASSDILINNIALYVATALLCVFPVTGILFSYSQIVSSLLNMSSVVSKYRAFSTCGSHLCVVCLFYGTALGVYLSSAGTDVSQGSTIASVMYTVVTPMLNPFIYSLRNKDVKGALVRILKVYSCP
Outline: as §1

UniProt E9PZ66 = biological target: T4, UniProt E9PZ66
T4 sequence (whole entry): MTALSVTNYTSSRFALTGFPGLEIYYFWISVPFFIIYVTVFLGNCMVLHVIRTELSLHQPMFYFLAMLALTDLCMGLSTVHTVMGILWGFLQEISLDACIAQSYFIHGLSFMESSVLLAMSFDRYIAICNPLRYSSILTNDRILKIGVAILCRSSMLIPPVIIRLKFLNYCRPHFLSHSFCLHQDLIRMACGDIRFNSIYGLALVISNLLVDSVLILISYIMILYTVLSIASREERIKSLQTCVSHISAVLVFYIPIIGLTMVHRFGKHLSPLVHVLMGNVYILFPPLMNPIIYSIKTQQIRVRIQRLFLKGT
Outline: as §1

UniProt E9Q4X7 = biological target: T5, UniProt E9Q4X7
T5 sequence (whole entry): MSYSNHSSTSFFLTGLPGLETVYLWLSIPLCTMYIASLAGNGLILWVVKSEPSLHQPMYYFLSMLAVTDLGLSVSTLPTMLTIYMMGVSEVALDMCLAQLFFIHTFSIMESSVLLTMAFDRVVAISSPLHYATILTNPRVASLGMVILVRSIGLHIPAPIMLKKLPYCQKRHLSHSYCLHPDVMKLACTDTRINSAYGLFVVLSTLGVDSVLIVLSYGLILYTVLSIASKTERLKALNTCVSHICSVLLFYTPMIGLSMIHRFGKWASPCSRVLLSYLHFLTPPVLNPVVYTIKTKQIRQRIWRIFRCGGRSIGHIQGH
Outline: as §1

UniProt E9Q546 = biological target: T6, UniProt E9Q546
T6 sequence (whole entry): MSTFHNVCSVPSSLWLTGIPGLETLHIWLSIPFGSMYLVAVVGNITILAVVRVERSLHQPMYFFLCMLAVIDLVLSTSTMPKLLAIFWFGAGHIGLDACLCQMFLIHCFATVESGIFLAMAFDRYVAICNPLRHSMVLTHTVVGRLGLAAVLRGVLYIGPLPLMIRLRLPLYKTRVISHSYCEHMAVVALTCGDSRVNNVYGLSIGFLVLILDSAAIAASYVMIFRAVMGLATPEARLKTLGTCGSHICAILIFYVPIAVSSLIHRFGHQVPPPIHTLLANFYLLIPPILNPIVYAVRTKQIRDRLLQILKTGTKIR
Outline: as §1

UniProt E9Q6Z7 = biological target: T7, UniProt E9Q6Z7
T7 sequence (whole entry): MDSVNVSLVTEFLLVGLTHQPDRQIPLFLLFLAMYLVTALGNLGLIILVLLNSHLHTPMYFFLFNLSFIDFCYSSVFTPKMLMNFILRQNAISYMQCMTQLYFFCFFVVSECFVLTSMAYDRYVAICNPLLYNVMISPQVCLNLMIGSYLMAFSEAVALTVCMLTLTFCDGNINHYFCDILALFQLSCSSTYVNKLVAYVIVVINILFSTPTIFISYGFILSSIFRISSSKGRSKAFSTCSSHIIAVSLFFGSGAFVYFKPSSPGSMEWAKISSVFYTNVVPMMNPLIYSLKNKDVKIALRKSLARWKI
Outline: as §1

UniProt A2AVB5 = biological target: T8, UniProt A2AVB5
T8 sequence (whole entry): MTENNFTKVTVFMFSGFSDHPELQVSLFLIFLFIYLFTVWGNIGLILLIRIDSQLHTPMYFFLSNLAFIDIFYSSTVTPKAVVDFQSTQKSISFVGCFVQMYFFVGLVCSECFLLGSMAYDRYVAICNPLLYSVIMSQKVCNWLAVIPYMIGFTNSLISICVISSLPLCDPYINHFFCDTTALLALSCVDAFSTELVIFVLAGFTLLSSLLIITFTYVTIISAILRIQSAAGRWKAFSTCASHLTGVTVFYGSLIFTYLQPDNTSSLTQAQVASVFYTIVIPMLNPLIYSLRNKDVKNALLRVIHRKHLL
Outline: as §1

UniProt B2RVX8 = biological target: T9, UniProt B2RVX8
T9 sequence (whole entry): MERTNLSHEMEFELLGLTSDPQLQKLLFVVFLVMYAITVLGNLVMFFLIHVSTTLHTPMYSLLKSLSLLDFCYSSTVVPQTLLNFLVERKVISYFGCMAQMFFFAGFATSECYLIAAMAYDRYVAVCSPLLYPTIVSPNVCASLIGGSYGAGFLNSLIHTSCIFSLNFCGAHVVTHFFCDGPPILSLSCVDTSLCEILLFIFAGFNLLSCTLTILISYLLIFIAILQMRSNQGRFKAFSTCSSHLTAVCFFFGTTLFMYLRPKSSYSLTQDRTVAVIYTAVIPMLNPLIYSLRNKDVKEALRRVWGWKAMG
Outline: as §1

UniProt K7N609 = biological target: T10, UniProt K7N609
T10 sequence (whole entry): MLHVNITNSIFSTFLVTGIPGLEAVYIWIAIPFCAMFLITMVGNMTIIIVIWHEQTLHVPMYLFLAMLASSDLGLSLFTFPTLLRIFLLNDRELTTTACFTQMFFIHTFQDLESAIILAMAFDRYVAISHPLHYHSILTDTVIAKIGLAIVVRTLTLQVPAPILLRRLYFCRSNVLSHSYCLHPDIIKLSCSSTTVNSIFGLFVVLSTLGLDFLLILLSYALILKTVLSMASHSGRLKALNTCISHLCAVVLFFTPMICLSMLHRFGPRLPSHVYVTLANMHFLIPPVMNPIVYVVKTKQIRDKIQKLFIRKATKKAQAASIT
Outline: as §1

UniProt E9PX47 = biological target: T11, UniProt E9PX47
T11 sequence (whole entry): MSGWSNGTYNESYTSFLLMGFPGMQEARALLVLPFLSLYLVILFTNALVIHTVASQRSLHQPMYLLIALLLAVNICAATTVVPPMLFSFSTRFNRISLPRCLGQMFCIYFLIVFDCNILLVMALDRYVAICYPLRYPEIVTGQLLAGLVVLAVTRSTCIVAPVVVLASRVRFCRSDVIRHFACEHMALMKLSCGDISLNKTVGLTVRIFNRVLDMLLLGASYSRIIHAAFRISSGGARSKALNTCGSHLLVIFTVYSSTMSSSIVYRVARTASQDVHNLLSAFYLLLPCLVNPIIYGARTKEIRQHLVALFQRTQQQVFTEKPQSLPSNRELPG
Outline: as §1

UniProt E1BM68 = biological target: T12, UniProt E1BM68
T12 sequence (whole entry): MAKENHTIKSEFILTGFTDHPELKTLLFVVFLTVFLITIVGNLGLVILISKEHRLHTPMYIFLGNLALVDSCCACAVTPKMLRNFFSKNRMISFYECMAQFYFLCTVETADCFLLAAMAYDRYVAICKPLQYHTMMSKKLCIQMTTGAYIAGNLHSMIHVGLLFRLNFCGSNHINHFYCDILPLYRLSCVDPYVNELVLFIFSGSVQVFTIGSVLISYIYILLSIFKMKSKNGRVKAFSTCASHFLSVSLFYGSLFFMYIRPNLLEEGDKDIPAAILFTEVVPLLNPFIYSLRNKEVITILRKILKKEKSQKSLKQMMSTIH
Outline: as §1

UniProt E9QAT7 = biological target: T13, UniProt E9QAT7
T13 sequence (whole entry): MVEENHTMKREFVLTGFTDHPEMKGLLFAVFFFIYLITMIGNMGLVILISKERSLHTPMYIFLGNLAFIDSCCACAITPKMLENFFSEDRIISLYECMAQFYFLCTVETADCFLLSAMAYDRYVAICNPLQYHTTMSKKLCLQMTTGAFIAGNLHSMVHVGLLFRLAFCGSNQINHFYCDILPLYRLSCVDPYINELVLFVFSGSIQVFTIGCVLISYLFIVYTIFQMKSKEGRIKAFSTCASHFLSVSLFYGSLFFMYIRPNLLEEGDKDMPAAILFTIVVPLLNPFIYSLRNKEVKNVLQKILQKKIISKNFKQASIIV
Outline: as §1

Measured: odorant receptor agonist call;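 also: active if original authors judged signal statistically different from baseline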

CSSSC
inactive: UniProt A2ATE5 | UniProt A2AVB0 | UniProt E9PVX1 | UniProt E9PZ66 | UniProt E9Q4X7 | UniProt E9Q546 | UniProt E9Q6Z7

CCC=CCCCCC=O
inactive: UniProt A2ATE5 | UniProt A2AVB0 | UniProt E9PVX1 | UniProt E9PZ66 | UniProt E9Q4X7 | UniProt E9Q546 | UniProt E9Q6Z7

C=CC(=C)CCC=C(C)C
inactive: UniProt A2ATE5 | UniProt A2AVB0 | UniProt E9PVX1 | UniProt E9PZ66 | UniProt E9Q4X7 | UniProt E9Q546 | UniProt E9Q6Z7

CCC(C)O (stereo not given)
inactive: UniProt A2ATE5 | UniProt A2AVB0 | UniProt E9PVX1 | UniProt E9PZ66 | UniProt E9Q4X7 | UniProt E9Q546 | UniProt E9Q6Z7

C=CC(C)=CCC=C(C)CCC=C(C)C
inactive: UniProt A2ATE5 | UniProt A2AVB0 | UniProt E9PVX1 | UniProt E9PZ66 | UniProt E9Q4X7 | UniProt E9Q546 | UniProt E9Q6Z7

CCC(C(=O)O)c1ccccc1 (stereo not given)
inactive: UniProt A2AVB5 | UniProt B2RVX8 | UniProt E9Q546 | UniProt K7N609

CC=CC(=O)C1=C(C)CCCC1(C)C
inactive: UniProt A2ATE5 | UniProt A2AVB0 | UniProt E9PVX1 | UniProt E9PZ66 | UniProt E9Q4X7 | UniProt E9Q546 | UniProt E9Q6Z7

C=CC(=O)CCCCC
inactive: UniProt A2ATE5 | UniProt A2AVB0 | UniProt E9PVX1 | UniProt E9PZ66 | UniProt E9Q4X7 | UniProt E9Q546 | UniProt E9Q6Z7

C=C(C)C1CC=C(C)CC1 (stereo not given)
inactive: UniProt A2ATE5 | UniProt A2AVB0 | UniProt E9PVX1 | UniProt E9PZ66 | UniProt E9Q4X7 | UniProt E9Q546 | UniProt E9Q6Z7

Cc1occc1SSc1ccoc1C
inactive: UniProt A2ATE5 | UniProt A2AVB0 | UniProt E9PVX1 | UniProt E9PZ66 | UniProt E9Q4X7 | UniProt E9Q546 | UniProt E9Q6Z7

CCCCCCC(=O)[O-].[H+]
inactive: UniProt A2AVB5 | UniProt B2RVX8 | UniProt E9PX47 | UniProt E9Q546 | UniProt K7N609

Cc1cncc(C)n1
active: UniProt E1BM68 | UniProt E9QAT7

CCSCC
inactive: UniProt A2ATE5 | UniProt A2AVB0 | UniProt E9PVX1 | UniProt E9PZ66 | UniProt E9Q4X7 | UniProt E9Q546 | UniProt E9Q6Z7

CC(C)CS
inactive: UniProt A2ATE5 | UniProt A2AVB0 | UniProt E9PVX1 | UniProt E9PZ66 | UniProt E9Q4X7 | UniProt E9Q546 | UniProt E9Q6Z7

CCCCCO
inactive: UniProt A2AVB5 | UniProt B2RVX8 | UniProt E9Q546 | UniProt K7N609

Cc1ccc(C(C)C)c(O)c1
inactive: UniProt A2ATE5 | UniProt A2AVB0 | UniProt E9PVX1 | UniProt E9PZ66 | UniProt E9Q4X7 | UniProt E9Q546 | UniProt E9Q6Z7

CCCCOC(=O)C(C)OC(=O)CCC (stereo not given)
inactive: UniProt A2AVB5 | UniProt B2RVX8 | UniProt E9Q546 | UniProt K7N609

CCCCCCCCOC=O
inactive: UniProt A2ATE5 | UniProt A2AVB0 | UniProt E9PVX1 | UniProt E9PZ66 | UniProt E9Q4X7 | UniProt E9Q546 | UniProt E9Q6Z7
